Data as given in ChEMBL document CHEMBL4190366, “Discovery and synthesis of novel Wogonin derivatives with potent antitumor activity in vitro” (Eur J Med Chem, 2017).
Active and inactive are the calls of the source. The calls are words filed in the database; no cut-off is given here.

Legend:
L02 [1] = assay: Cytotoxicity in human LO2 cells assessed as reduction in cell viability at 30 uM incubated for 48 hrs by MTT assay; assay type: cell-based; settings: l02, 48 h
Procedure, shortened: (§1)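 Normal hepatic L02 cells incubated with compound for 48 h. Cell viability measured across a concentration series.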

HepG2 [2] = assay: Induction of apoptosis in human HepG2 cells assessed as apoptosis level at 2 to 4 uM incubated for 24 hrs by FITC-labelled Annexin V/PI staining based flow cytometry; assay type: functional, cell-based
Procedure, shortened: (§2)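 HepG2 treated 24 h with 2, 4 or 6 µM; 0.1% DMSO vehicle control. Stained with FITC-Annexin V/PI and analysed by flow cytometry 10-15 min after staining. Annexin V+/PI- counted as early/median apoptotic, Annexin V+/PI+ as late apoptotic.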

MCF7 = assay: Cytotoxicity in human MCF7 cells assessed as reduction in cell viability incubated for 72 hrs by MTT assay; assay type: functional, cell-based
Procedure, shortened: (§3)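 Cells pre-incubated 24 h at 37 °C, 5% CO2, then exposed to a range of compound concentrations for 72 h. Viability read as mitochondrial MTT-to-formazan conversion, absorbance at 570 nm.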

[3] = molecular target: Hepatocyte growth factor receptor (Homo sapiens, UniProt P08581); assay: Inhibition of c-Met (unknown origin)
Procedure, shortened: (§4)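 Kinase profiling run as a contract service, with ATP at the Km of each kinase.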

[4] = Selectivity index, ratio of IC50 for human LO2 cells to IC50 for mouse B16 cells; assay type: toxicity; settings: LO2 cells versus B16 cells, read-out: Ratio IC50
Procedure, shortened: (§5)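 Selectivity ratio is L02 IC50 divided by cancer-cell IC50, each taken from the MTT viability assay.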

[5] = Selectivity index, ratio of IC50 for human LO2 cells to IC50 for human HepG2 cells; assay type: toxicity; settings: LO2 cells versus HepG2 cells, read-out: Ratio IC50; procedure, shortened: as §5
HepG2 [6] = assay: Induction of apoptosis in human HepG2 cells assessed as apoptosis level incubated for 24 hrs by FITC-labelled Annexin V/PI staining based flow cytometry; assay type: functional, cell-based; procedure, shortened: as §2
L02 [7] = assay: Cytotoxicity in human LO2 cells assessed as reduction in cell viability at 15 uM incubated for 48 hrs by MTT assay; assay type: cell-based; settings: l02, 48 h; procedure, shortened: as §1
HepG2 [8] = assay: Induction of ROS generation in human HepG2 cells at 2 to 6 uM incubated for 24 hrs by DCFH-DA staining based flow cytometry; assay type: functional, cell-based
Procedure, shortened: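 HepG2 seeded at 6×10^4 cells/well and grown 24 h, then treated 24 h with 2, 4 or 6 µM. Washed with PBS and serum-free medium, loaded with serum-free DCFH-DA 30 min at 37 °C, washed twice cold. Fluorescence read by flow cytometry at 488/525 nm. Mean ± SEM, n = 3.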

A549 [9] = assay: Cytotoxicity in human A549 cells assessed as reduction in cell viability incubated for 72 hrs by MTT assay
HepG2 [10] = assay: Ratio of cytotoxicity in human HepG2 cells at 10 uM in presence of 5 mM NAC incubated for 48 hrs by MTT assay to cytotoxicity in human HepG2 cells at 10 uM in absence of 5 mM NAC incubated for 48 hrs by MTT assay; assay type: functional
Procedure, shortened: (§6)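 HepG2 cells incubated 48 h with compound at 1, 5 or 10 µM, with or without 5 mM N-acetylcysteine. Ratio is cell viability with NAC divided by viability with compound alone at the same concentration.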

HepG2 [11] = assay: Cytotoxicity in human HepG2 cells assessed as reduction in cell viability incubated for 72 hrs by MTT assay; assay type: functional, cell-based; procedure, shortened: as §3
HepG2 [12] = assay: Induction of apoptosis in human HepG2 cells assessed as apoptosis level at 6 uM incubated for 24 hrs by FITC-labelled Annexin V/PI staining based flow cytometry (reference value: 2.6%); assay type: functional; procedure, shortened: as §2
[13] = Selectivity index, ratio of IC50 for human LO2 cells to IC50 for human HeLa cells; assay type: toxicity; settings: LO2 cells versus HeLa cells, read-out: Ratio IC50; procedure, shortened: as §5
HeLa = assay: Cytotoxicity in human HeLa cells assessed as reduction in cell viability incubated for 72 hrs by MTT assay; assay type: functional, cell-based; procedure, shortened: as §3
[14] = molecular target: Cyclin-dependent kinase 9 (Homo sapiens, UniProt P50750); assay: Inhibition of CDK9 (unknown origin); procedure, shortened: as §4
B16 = assay: Cytotoxicity in mouse B16 cells assessed as reduction in cell viability incubated for 72 hrs by MTT assay; assay type: functional, cell-based; procedure, shortened: as §3
HepG2 [15] = assay: Ratio of cytotoxicity in human HepG2 cells at 1 uM in presence of 5 mM NAC incubated for 48 hrs by MTT assay to cytotoxicity in human HepG2 cells at 1 uM in absence of 5 mM NAC incubated for 48 hrs by MTT assay; assay type: functional; procedure, shortened: as §6
[16] = Selectivity index, ratio of IC50 for human LO2 cells to IC50 for human MCF7 cells; assay type: toxicity; settings: LO2 cells versus MCF7 cells, read-out: Ratio IC50; procedure, shortened: as §5
[17] = molecular target: Cyclin-dependent kinase 2 (Homo sapiens, UniProt P24941); assay: Inhibition of CDK2 (unknown origin); procedure, shortened: as §4
HepG2 [18] = assay: Ratio of cytotoxicity in human HepG2 cells at 5 uM in presence of 5 mM NAC incubated for 48 hrs by MTT assay to cytotoxicity in human HepG2 cells at 5 uM in absence of 5 mM NAC incubated for 48 hrs by MTT assay; assay type: functional; procedure, shortened: as §6
[19] = Selectivity index, ratio of IC50 for human LO2 cells to IC50 for human A549 cells; assay type: toxicity; settings: LO2 cells versus A549 cells, read-out: Ratio IC50; procedure, shortened: as §5
A549 [20] = assay: Cytotoxicity in human A549 cells assessed as reduction in cell viability incubated for 72 hrs by MTT assay; settings: A549, 72 h
LNCaP = assay: Cytotoxicity in human LNCAP cells assessed as reduction in cell viability incubated for 72 hrs by MTT assay; assay type: functional, cell-based; procedure, shortened: as §3
[21] = Selectivity index, ratio of IC50 for human LO2 cells to IC50 for human LNCAP cells; assay type: toxicity; settings: LO2 cells versus LNCAP cells, read-out: Ratio IC50; procedure, shortened: as §5

Hepatocyte growth factor receptor, sequence (P08581 whole entry): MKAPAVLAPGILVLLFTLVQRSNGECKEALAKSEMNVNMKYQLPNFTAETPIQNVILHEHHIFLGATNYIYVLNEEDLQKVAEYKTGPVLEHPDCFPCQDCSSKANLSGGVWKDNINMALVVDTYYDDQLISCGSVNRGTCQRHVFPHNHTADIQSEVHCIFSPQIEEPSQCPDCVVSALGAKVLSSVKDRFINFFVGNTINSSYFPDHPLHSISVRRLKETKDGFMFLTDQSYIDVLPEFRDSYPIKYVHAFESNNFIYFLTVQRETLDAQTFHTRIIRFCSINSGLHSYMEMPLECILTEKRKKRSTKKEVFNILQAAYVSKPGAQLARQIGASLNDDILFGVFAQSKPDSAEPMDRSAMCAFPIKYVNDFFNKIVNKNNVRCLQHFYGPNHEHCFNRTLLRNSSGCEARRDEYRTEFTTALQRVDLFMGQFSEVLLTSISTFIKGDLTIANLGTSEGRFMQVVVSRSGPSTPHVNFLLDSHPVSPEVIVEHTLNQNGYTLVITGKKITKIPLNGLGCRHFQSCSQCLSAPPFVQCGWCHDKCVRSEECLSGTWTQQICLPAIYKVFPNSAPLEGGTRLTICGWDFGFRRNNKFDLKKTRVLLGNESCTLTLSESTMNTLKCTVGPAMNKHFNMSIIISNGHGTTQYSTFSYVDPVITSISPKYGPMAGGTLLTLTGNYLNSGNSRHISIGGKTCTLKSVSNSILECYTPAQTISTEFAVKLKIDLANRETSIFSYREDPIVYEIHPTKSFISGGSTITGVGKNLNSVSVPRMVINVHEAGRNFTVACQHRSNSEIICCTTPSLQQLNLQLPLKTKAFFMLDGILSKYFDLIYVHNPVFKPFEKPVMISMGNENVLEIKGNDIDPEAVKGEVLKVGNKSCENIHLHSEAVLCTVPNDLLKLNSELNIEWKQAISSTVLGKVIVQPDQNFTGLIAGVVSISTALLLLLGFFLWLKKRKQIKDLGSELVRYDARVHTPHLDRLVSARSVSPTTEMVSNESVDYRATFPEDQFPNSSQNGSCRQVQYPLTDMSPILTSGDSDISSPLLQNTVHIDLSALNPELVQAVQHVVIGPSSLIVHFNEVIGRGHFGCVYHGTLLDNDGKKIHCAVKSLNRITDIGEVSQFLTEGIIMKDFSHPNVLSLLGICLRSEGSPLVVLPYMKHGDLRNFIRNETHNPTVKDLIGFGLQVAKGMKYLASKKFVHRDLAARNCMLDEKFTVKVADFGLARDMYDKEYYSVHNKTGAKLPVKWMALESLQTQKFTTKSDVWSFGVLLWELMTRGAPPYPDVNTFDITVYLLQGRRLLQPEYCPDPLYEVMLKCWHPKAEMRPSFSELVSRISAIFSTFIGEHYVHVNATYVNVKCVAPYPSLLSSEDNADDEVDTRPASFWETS
Cyclin-dependent kinase 9, sequence (P50750 whole entry): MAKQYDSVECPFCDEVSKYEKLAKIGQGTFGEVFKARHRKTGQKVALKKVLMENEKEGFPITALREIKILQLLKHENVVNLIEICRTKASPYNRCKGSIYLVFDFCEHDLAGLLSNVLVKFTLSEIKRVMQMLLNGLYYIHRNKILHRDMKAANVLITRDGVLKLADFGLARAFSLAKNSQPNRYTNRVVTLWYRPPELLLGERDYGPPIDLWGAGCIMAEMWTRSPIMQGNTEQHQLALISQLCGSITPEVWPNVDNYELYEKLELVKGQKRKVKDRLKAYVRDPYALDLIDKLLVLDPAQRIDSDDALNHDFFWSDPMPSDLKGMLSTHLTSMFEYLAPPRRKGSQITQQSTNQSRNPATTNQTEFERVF

## CN1CCN(CCCCOc2c(OCc3ccc(C#N)cc3)cc(O)c3c(=O)cc(-c4ccccc4)oc23)CC1
L02 [1]
  Activity: Toxic
HepG2 [2]
  Activity: inactive
MCF7
  Activity: Dose-dependent effect
MCF7; MCF7, 72 h
  IC50: 2.42 µM
[3]
  IC50: 35 µM
[4]
  selectivity ratio: 4.3 to 27
[5]
  selectivity ratio: 27
HepG2 [6]
  Activity: Dose-dependent effect
L02 [7]
  Activity: Non-Toxic
HepG2 [8]
  Activity: Dose-dependent effect
A549 [9]
  Activity: Dose-dependent effect
HepG2 [10]
  Ratio: 7
HepG2 [11]
  Activity: Dose-dependent effect
HepG2 [11]; HepG2, 72 h
  IC50: 0.59 µM
HepG2 [12]
  Activity: 30.7%
[13]
  selectivity ratio: 4.3 to 27
HeLa
  Activity: Dose-dependent effect
  IC50: 2.65 µM
[14]
  IC50: 0.87 µM
B16
  Activity: Dose-dependent effect
B16; B16, 72 h
  IC50: 3.7 µM
HepG2 [15]
  Ratio: 2.7
[16]
  selectivity ratio: 4.3 to 27
[17]
  IC50: 6.7 µM
HepG2 [18]
  Ratio: 5.5
[19]
  selectivity ratio: 4.3 to 27
A549 [20]
  IC50: 2.14 µM
LNCaP
  Activity: Dose-dependent effect
  IC50: 1.72 µM
[21]
  selectivity ratio: 4.3 to 27
